High-throughput results deposited in PubChem BioAssay by several laboratories.
A selection: hits, their analogues and other compounds. The true share with any hit is near 2.4%.
Ins promoter up: insulin promoter activators in MIN6 cells, imaging, high-content screening, mouse beta cells | MIN6 insulin promoter-GFP reporter; hits give high values | z-score at 5 µM | 0.3% of 190,000 active | AID 1625, 2009;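 active = z-score above 3 at 5 µM with at least 500 cells counted in the well; inconclusive = wells under 500 cells, flagged as cytotoxic or low count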
Calb FLC: C. albicans growth inhibition with fluconazole, primary screen, CaCi-2 strain, Alamar Blue fluorescence; C. albicans CaCi-2 + fluconazole, 48 h; growth inhibition, % (concentration not given with the values); 0.57% of 300,000 active; AID 1979, 2009;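 active = growth inhibition above about 58% in most replicates, limit read from the data, passing the limit was not always enough; inconclusive = exactly half the replicates above a set limit; inactive = most replicates below a set limit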;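 note: all wells also contain fluconazole at 8 µg/ml as a sub-toxic cotreatment; 0% = median of DMSO wells and 100% = median of geldanamycin control wells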
SR-BI HDL uptake: inhibitors of SR-BI mediated HDL lipid uptake, primary screen, ldlA[mSR-BI] cells, fluorescence, single point; Scavenger receptor class B member 1 (Mus musculus), Q61009; ldlA[mSR-BI] CHO cells, DiI-HDL uptake fluorescence, 3 h; inhibition, % at 12.5 µM; 0.96% of 320,000 active; AID 488896, 2010;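 active = mean replicate inhibition of at least 70% and a set share of replicates each scoring 70 or more; inconclusive = meets just one of the two criteria; inactive = fails both criteria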;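 note: 0% = median of neutral control wells and 100% = median of positive control wells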
Target sequence (Q61009 whole entry, looked up): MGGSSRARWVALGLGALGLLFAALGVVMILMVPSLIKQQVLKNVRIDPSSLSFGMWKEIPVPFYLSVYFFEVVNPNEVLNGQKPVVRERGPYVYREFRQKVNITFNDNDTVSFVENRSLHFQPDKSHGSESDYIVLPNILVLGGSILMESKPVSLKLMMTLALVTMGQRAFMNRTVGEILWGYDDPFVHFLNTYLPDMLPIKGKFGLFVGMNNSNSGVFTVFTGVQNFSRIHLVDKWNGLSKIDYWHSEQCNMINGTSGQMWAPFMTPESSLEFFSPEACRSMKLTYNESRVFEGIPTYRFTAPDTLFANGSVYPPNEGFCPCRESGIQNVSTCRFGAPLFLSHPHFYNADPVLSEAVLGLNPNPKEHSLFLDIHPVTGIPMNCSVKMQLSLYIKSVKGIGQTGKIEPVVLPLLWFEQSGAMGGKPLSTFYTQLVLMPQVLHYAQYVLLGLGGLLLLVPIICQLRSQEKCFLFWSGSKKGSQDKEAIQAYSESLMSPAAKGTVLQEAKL
SR-BI DiI-HDL act: activators of SR-BI mediated DiI-HDL uptake, primary screen, ldlA[mSR-BI] CHO cells, DiI fluorescence. 3 h; 100 = double the neutral-control signal. activation, % at 12.5 µM. 0.096% of 320,000 active. AID 504775, 2011;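 active = mean replicate activation of at least 60% and every replicate at or above 60%; inconclusive = mean or all-replicate condition met, but not both; inactive = mean below 60% and not all replicates reaching 60%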;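 note: 0% = median plate neutral-control signal and 100% = twice that signal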
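system = CHO ldlA[mSR-BI] cells, LDL receptor-null, SR-BI overexpressing | medium = Ham's F12 with 0.5% BSA, HEPES 25 mM, pH 7.4 | probe or stimulus = DiI-HDL 10 µg/mL | compound dosing = single-point compound dose | incubation = compound exposure 3 h, 37 °C | technique = DiI fluorescence, bottom read | read-out = cell-associated DiI fluorescence as measure of HDL uptake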
HTR2A ag: mouse Htr2a agonists via beta-arrestin recruitment, primary screen, cell-based, luminescence; 0.66% of 360,000 active; activation, % at 7.6 µM; CHO-K1 mHTR2A beta-arrestin complementation; percent of 30 µM serotonin response;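 active = activation above a run cutoff, the mean activation of all tested compounds plus 3 SD, cut at about 14% in these data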;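 note: 0% = plate median of compound wells and 100% = 30 µM serotonin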
beta cell repl: inducers of MIN6 beta-cell proliferation, primary screen, ATP luminescence, uHTS. MIN6 cells proliferation, ATPlite luminescence, 48 h; cells starved in 0.2% serum; 100% = growth in 10% serum. proliferation, % at 10 µM. 0.29% of 330,000 active;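 active = compounds whose signal lies at least 3.5 SD above the mean of all wells on their plate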;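 note: 0% = DMSO-treated cells in low-serum medium and 100% = 10% serum control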
DiI quench: DiI fluorescence quenching in cell-free counter-screen; shares compounds with SR-BI HDL uptake; cell-free DiI-HDL fluorescence quenching, 30 min; AC50, µM (highest dose often 35 µM), without a hit: top-dose activity change, negative = quenching; 20% of 470 active;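 active = quenching, a falling signal, with AC50 below a set limit tied to the top valid dose, actives reach about 32 µM in these data; inconclusive = no clear call, values can overlap the other calls; inactive = rising signal, and the rest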
* marks the source's active call; other numbers are inactive results; i = inactive; ? = inconclusive; · = no result shown.

SMILES	Ins promoter up	Calb FLC	SR-BI HDL uptake	SR-BI DiI-HDL act	HTR2A ag	beta cell repl	DiI quench
CCOC(=O)C1(C)CCN1C(=O)c1cncc(Br)c1 (stereo not given)	·	·	·	·	5	·	·
COc1ccc(OC[C@@H](O)CNC(=O)c2cccc3c2C(=O)c2ccc(-c4ccc(F)cc4OCc4ccccc4)cc2S3(=O)=O)cc1	·	·	80*	-80	-2	-3	-19%
O=S(=O)(NCc1csc(-c2cccnc2)n1)c1ccc(Br)cc1	·	-4	-31	31	8	-3	·
CCOc1ccc(NC(=O)Cn2nnc(C(=O)NCc3ccc4c(c3)OCO4)c2N)cc1	·	1	-1	1	3	-5	·
CC1(C(=O)NCc2ccccc2)CN(S(C)(=O)=O)CC(=O)N1Cc1cccs1 (stereo not given)	·	·	·	·	-1	·	·
CCc1nc2ccc(C(=O)NC3CCN(Cc4ccccc4)CC3)cn2c1N(C)Cc1cc2ccccc2s1	·	·	·	·	-7	·	·
O=C1NC(=O)C(=Cc2ccccc2[N+](=O)[O-])S1	·	·	-5	5	0	·	·
Cc1ccc(-c2cc(C(=O)Nc3sc4c(c3C(=O)NCc3ccco3)CCC4)[nH]n2)c(O)c1	·	50	83*	-83	0	-5	i
Cn1c(=O)c([N+](=O)[O-])c(NCCc2ccccc2)c2ccccc21	-0.36	-11	15	-15	-5	5	·
O=C(Nc1cccc(-c2cn3c(n2)SCC3)c1)c1ccc2ccccc2n1	-0.07	36	76*	-76	4	-1	-5%
CC(C)=CCC12Oc3cc(O)ccc3C1(O)Oc1cc(O)c([C@H]3C=C(C)CC(c4ccc(O)cc4O)[C@H]3C(=O)c3ccc(O)cc3O)c(O)c1C2=O (stereo not given in full)	·	-10	·	·	·	-6	·
COc1cccc2c(SCC(=O)N/N=C/c3ccccc3)cc(C)nc12	-0.87	9	-11	11	1	4	·
CN(C)c1ccc(/C=C2\Oc3ccc(C#Cc4cccc(N)c4)cc3C2=O)cc1	·	·	?	-70	-2	-5	-14%
COc1cc(OC)cc(C(=O)N[C@H](C(=O)Nc2nc(-c3cc(OC)ccc3OC)cs2)C(C)C)c1	-0.7	-7	?	-71	-3	-6	-1%
COC(=O)N/N=C/c1cc(N=Nc2ccccc2)ccc1O	-0.01	1	15	-15	-11	-6	·
CCc1ccc(OCC(=O)NNCC(=O)Nc2ccc(OC)cc2)cc1	·	·	3	-3	1	-3	·
CN(C)CCN(Cc1ccccc1)C(c1cc2ccccc2o1)c1nnnn1C(C)(C)C (stereo not given)	·	·	·	·	-9	·	·
COc1ccccc1C(=O)NCCn1cc(SCC(=O)Nc2nnc(C)s2)c2ccccc21	-0.54	-2	44	-44	-1	2	0%
Cc1cccc(N2CCN(C(=O)CN3C(=O)NC4(CCCCCC4)C3=O)CC2)c1C	·	·	73*	-73	3	-4	-3%
COc1ccccc1CN1CC(C(=O)NCc2cccc(C)n2)CCC1=O (stereo not given)	·	3	-9	9	3	2	·
Cc1cccc(N2CCN(C(=O)Cn3cccc3C(=O)c3ccccc3)CC2)c1C	-0.12	-5	73*	-73	3	-1	-7%
COc1ccc(CN2CCN(C(=O)c3ccc(S(=O)(=O)NCc4ccco4)cc3)CC2)cc1F	·	·	?	-72	-2	-2	-2%
COc1ccc(S(=O)(=O)N2CCN(C(=O)Nc3ccccc3OC)CC2)cc1	·	16	2	-2	2	-3	·
C/C=C/COC(=O)c1[nH]c2c(c1C)C(=O)CC(c1ccco1)C2 (stereo not given)	·	0	78*	-78	-3	-6	-7%
COc1cc(-c2nnn(Cc3ccccc3C)n2)cc(OC)c1OC	·	2	101*	-101	2	3	2%
SMILES	Ins promoter up	Calb FLC	SR-BI HDL uptake	SR-BI DiI-HDL act	HTR2A ag	beta cell repl	DiI quench
CCOC(=O)Nc1nc(-c2ccccc2)c(C(=O)c2ccccc2)s1	-0.18	36	75*	-75	5	-4	-2%
COC(C[C@@H]1O[C@H]1[C@H](O)[C@@H](C)OCc1ccccc1)OC	·	-8	·	·	·	-4	·
Cc1ccc(Sc2nc(-c3ccccc3)nnc2C(F)(F)F)cc1	-0.16	-6	?	-70	4	-6	-1%
CC(C)c1ccc(C(=O)NNC(=O)C2C3CCC(C3)C2C(=O)O)cc1 (stereo not given)	·	12	·	·	·	-5	·
COc1cc(C2CC(=O)c3c([nH]c(C(=O)OCCOC(C)C)c3C)C2)cc(OC)c1OC (stereo not given)	·	5	82*	-82	9	-4	-2%
COc1ccc(COC(=O)c2ccc(Br)c(S(=O)(=O)N3CCOCC3)c2)cc1F	·	12	74*	-74	-11	-2	2%
CN(C(=O)c1cccc(S(=O)(=O)N2CCCC2)c1)C1CCCCC1	·	·	-7	7	3	-4	·
CN(C(=O)c1cccc(NC(=O)Cc2ccc(NC(=O)C3CCCN(C(=O)C4CCCCC4)C3)cc2)c1)C1CCCC1 (stereo not given)	·	·	65	-65	1	·	·
C#CCN(Cc1ccccc1)S(=O)(=O)C=C	·	·	·	·	·	-4	·
CCOc1ccc(N2CC(C(=O)NNC(=O)c3ccc(Br)cc3)CC2=O)cc1 (stereo not given)	·	-2	36	-36	2	0	·
Cc1cccc(C)c1OCCCCn1cnc2ccccc2c1=O	·	19	-5	5	-5	0	·
Nc1c(-c2cccs2)cnn1-c1nc(-c2ccc(F)cc2)cs1	-0.32	5	74*	-74	-3	-1	-7%
CCOc1cc(N2CCOCC2)c(OCC)cc1NC(=O)c1ccccc1C	0.56	46	44	-44	-1	-3	·
CCn1nc(C(=O)OCC(=O)N(CCC#N)c2ccccc2)c2ccccc2c1=O	·	·	-4	4	-8	0	·
Cc1ccc(OCC(=O)NNC(=O)C2CCN(c3ncnc4sc(C)c(C)c34)CC2)cc1	·	·	80*	-80	6	1	3%
CCOC(=O)c1cccc(NC(=O)Nc2cc(OC)ccc2OC)c1	-0.3	14	109*	-109	-3	-1	4.8µM*
